According to ChEMBL document CHEMBL1629539, “Configuration of the 5'-methyl group modulates the biophysical and biological properties of locked nucleic acid (LNA) oligonucleotides” (J Med Chem, 2010):
Calls of active or inactive are those of the source. The calls are words filed in the database; no cut-off is given here.

Key:
[1] = system: snake venom phosphodiesterase; assay: Chemical stability in presence of snake venom phosphodiesterase assessed as half life; format: physicochemical
Mus musculus [2] = assay: Hepatoprotective activity in BALB/c mouse assessed as at 23 mg/kg, ip assessed as reduction of plasma alanine amino transferase levels after 72 hrs post dose; format: functional, organism-based; parameters: dose 23 mg/kg
In short: (§1)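 Balb-c mice, 4 per group, one ip dose at 23 or 46 mg/kg of 14-mer fully phosphorothioate gapmer ASO targeting PTEN. Sacrifice 72 h after dosing. Liver PTEN mRNA quantified by quantitative RT-PCR, expressed as % down-regulation versus saline-treated animals. Plasma ALT (IU/L) measured after sacrifice.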

Mus musculus [3] = assay: Hepatoprotective activity in BALB/c mouse assessed as at 46 mg/kg, ip assessed as reduction of plasma alanine amino transferase levels after 72 hrs post dose; format: functional, organism-based; parameters: dose 46 mg/kg; in short: as §1
Mus musculus [4] = assay: Reduction in PTEN mRNA expression in BALB/c mouse liver at 46 mg/kg, ip measured 72 hrs post dose by Rt-PCR; format: functional, organism-based; parameters: dose 46 mg/kg; in short: as §1
Mus musculus [5] = assay: Reduction in PTEN mRNA expression in BALB/c mouse liver at 23 mg/kg, ip measured 72 hrs post dose by Rt-PCR; format: functional, organism-based; parameters: dose 23 mg/kg; in short: as §1
Mus musculus [6] = assay: Reduction in PTEN mRNA expression in ip dosed BALB/c mouse liver administered twice weekly for 3 weeks measured after 72 hrs post last dose; format: functional
In short: (§2)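 Balb-c mice (n = 4/group) dosed ip twice a week for 3 weeks at 0.5, 1.5, 4.5 and 15 mg/kg of PTEN-targeting 14-mer phosphorothioate gapmer. Sacrifice 72 h after last dose. Liver PTEN mRNA by quantitative RT-PCR as % versus saline, with ED50 derived from dose-response. Plasma ALT (IU/L) recorded. Spleen weight given as fold increase over saline group.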

Mus musculus [7] = assay: Hepatoprotective activity in BALB/c mouse assessed as reduction of plasma alanine amino transferase levels at 15 mg/kg, ip administered twice weekly for 3 weeks measured after 72 hrs post last dose; format: functional, organism-based; parameters: dose 15 mg/kg; in short: as §2
Mus musculus [8] = assay: Toxicity in BALB/c mouse assessed as increase in spleen weight at 1.5 mg/kg, ip administered twice weekly for 3 weeks measured after 72 hrs post last dose; format: organism-based; parameters: dose 1.5 mg/kg, route intraperitoneal; settings: in vivo; in short: as §2
Mus musculus [9] = assay: Toxicity in BALB/c mouse assessed as increase in spleen weight at 4.5 mg/kg, ip administered twice weekly for 3 weeks measured after 72 hrs post last dose; format: organism-based; parameters: dose 4.5 mg/kg, route intraperitoneal; settings: in vivo; in short: as §2
Mus musculus [10] = assay: Reduction in PTEN mRNA expression in BALB/c mouse liver at 12 mg/kg, ip administered as single dose measured 72 hrs post dose; format: functional
In short: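 Single ip injection at 12 or 60 mg/kg of phosphorothioate gapmer (14-base deoxy gap, two modified nucleotides per wing) against PTEN in Balb-c mice, n = 4/group. After sacrifice, liver PTEN mRNA reported as % down-regulation versus saline controls, and plasma ALT (IU/L) measured as the liver toxicity read-out.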

Mus musculus [11] = assay: Hepatotoxicity in BALB/c mouse liver at 60 mg/kg, ip administered as single dose measured 72 hrs post dose

Compound: Cc1cn([C@H]2CC(OP(=O)(O)OC[C@H]3O[C@@H](n4cc(C)c(=O)[nH]c4=O)C[C@@H]3OP(=O)(O)OC[C@H]3O[C@@H](n4cc(C)c(=O)[nH]c4=O)C[C@@H]3OP(=O)(O)OC[C@H]3O[C@@H](n4cc(C)c(=O)[nH]c4=O)C[C@@H]3OP(=O)(O)OC[C@H]3O[C@@H](n4cc(C)c(=O)[nH]c4=O)C[C@@H]3OP(=O)(O)OC[C@H]3O[C@@H](n4cc(C)c(=O)[nH]c4=O)C[C@@H]3OP(=O)(O)OC[C@H]3O[C@@H](n4cc(C)c(=O)[nH]c4=O)C[C@@H]3OP(=O)(O)OC[C@H]3O[C@@H](n4cc(C)c(=O)[nH]c4=O)C[C@@H]3OP(=O)(O)OC[C@H]3O[C@@H](n4cc(C)c(=O)[nH]c4=O)C[C@@H]3OP(=O)(O)OC[C@H]3O[C@@H](n4cc(C)c(=O)[nH]c4=O)C[C@@H]3OP(=O)(O)OC[C@@]34CO[C@@H]([C@H](n5ccc(=O)[nH]c5=O)O3)[C@@H]4OP(=O)(O)OC[C@@]34CO[C@@H]([C@H](n5ccc(=O)[nH]c5=O)O3)[C@@H]4O)[C@@H](CO)O2)c(=O)[nH]c1=O (stereo not given in full)
- half-life [1]: 0.0433 h

Compound: Cc1cn([C@@H]2O[C@@]3(COP(O)(=S)O[C@H]4[C@H]5OC[C@]4(COP(O)(=S)O[C@H]4[C@H]6OC[C@]4(COP(O)(=S)O[C@H]4[C@H]7OC[C@]4(COP(O)(=S)O[C@H]4[C@H]8OC[C@]4(COP(O)(=S)O[C@H]4[C@H]9OC[C@]4(COP(O)(=S)O[C@H]4[C@H]%10OC[C@]4(COP(O)(=S)O[C@H]4[C@H]%11OC[C@]4([C@H](C)O)O[C@H]%11n4ccc(=O)[nH]c4=O)O[C@H]%10n4ccc(N)nc4=O)O[C@H]9n4cnc9c(N)ncnc94)O[C@H]8n4cc(C)c(=O)[nH]c4=O)O[C@H]7n4cnc7nc(N)[nH]c(=O)c74)O[C@H]6n4cnc6nc(N)[nH]c(=O)c64)O[C@H]5N4CCC(N)=NC4=O)CO[C@@H]2[C@@H]3OP(O)(=S)OC[C@@]23CO[C@@H]([C@H](n4cnc5nc(N)[nH]c(=O)c54)O2)[C@@H]3OP(O)(=S)OC[C@@]23CO[C@@H]([C@H](n4ccc(N)nc4=O)O2)[C@@H]3OP(O)(=S)OC[C@@]23CO[C@@H]([C@H](n4cnc5c(N)ncnc54)O2)[C@@H]3OP(O)(=S)OC[C@@]23CO[C@@H]([C@H](n4cnc5nc(N)[nH]c(=O)c54)O2)[C@@H]3OP(O)(=S)OC[C@@]23CO[C@@H]([C@H](n4ccc(N)nc4=O)O2)[C@@H]3OP(O)(=S)OC[C@@]23CO[C@@H]([C@H](n4ccc(=O)[nH]c4=O)O2)[C@@H]3O)c(=O)[nH]c1=O (stereo not given in full)
- Activity (Mus musculus [2]): Active
- Activity (Mus musculus [3]): Active
- inhibition (Mus musculus [4]): Active
- inhibition (Mus musculus [5]): inactive
- ED50 (Mus musculus [6]): 6 mg/kg
- inhibition (Mus musculus [6]): Dose-dependent effect
- Activity (Mus musculus [7]): Active
- Activity (Mus musculus [8]): Non-toxic
- Activity (Mus musculus [9]): Non-toxic

Compound: Cc1cn([C@H]2C[C@H](OP(=O)(O)OC[C@H]3O[C@@H](n4cc(C)c(=O)[nH]c4=O)C[C@@H]3OP(=O)(O)OC[C@H]3O[C@@H](n4cc(C)c(=O)[nH]c4=O)C[C@@H]3OP(=O)(O)OC[C@H]3O[C@@H](n4cc(C)c(=O)[nH]c4=O)C[C@@H]3OP(=O)(O)OC[C@H]3O[C@@H](n4cc(C)c(=O)[nH]c4=O)C[C@@H]3OP(=O)(O)OC[C@H]3O[C@@H](n4cc(C)c(=O)[nH]c4=O)C[C@@H]3OP(=O)(O)OC[C@H]3O[C@@H](n4cc(C)c(=O)[nH]c4=O)C[C@@H]3OP(=O)(O)OC[C@H]3O[C@@H](n4cc(C)c(=O)[nH]c4=O)C[C@@H]3OP(=O)(O)OC[C@H]3O[C@@H](n4cc(C)c(=O)[nH]c4=O)C[C@@H]3OP(=O)(O)OC[C@H]3O[C@@H](n4cc(C)c(=O)[nH]c4=O)C[C@@H]3OP(=O)(O)OC[C@@]34CO[C@@H]([C@H](n5ccc(=O)[nH]c5=O)O3)[C@@H]4OP(=O)(O)O[C@@H](C)[C@@]34CO[C@@H]([C@H](n5ccc(=O)[nH]c5=O)O3)[C@@H]4O)[C@@H](CO)O2)c(=O)[nH]c1=O
- half-life [1]: 8.1 h

Compound: Cc1cn([C@@H]2O[C@@]3(COP(O)(=S)O[C@H]4[C@H]5OC[C@]4(COP(O)(=S)O[C@H]4[C@H]6OC[C@]4(COP(O)(=S)O[C@H]4[C@H]7OC[C@]4(COP(O)(=S)O[C@H]4[C@H]8OC[C@]4(COP(O)(=S)O[C@H]4[C@H]9OC[C@]4(COP(O)(=S)O[C@H]4[C@H]%10OC[C@]4(COP(O)(=S)O[C@H]4[C@H]%11OC[C@]4(COP(O)(=S)O[C@H]4[C@H]%12OC[C@]4(COP(O)(=S)O[C@H]4[C@H]%13OC[C@]4([C@H](C)O)O[C@H]%13n4ccc(N)nc4=O)O[C@H]%12n4ccc(=O)[nH]c4=O)O[C@H]%11n4cnc%11c(=O)[nH]c(N)nc%114)O[C@H]%10n4ccc(N)nc4=O)O[C@H]9n4cc(C)c(=O)[nH]c4=O)O[C@H]8n4cnc8ncnc(N)c84)O[C@H]7[n+]4c[nH]c7nc(N)[nH]c(=O)c74)O[C@H]6n4ccc(N)nc4=O)O[C@H]5n4ccc(N)nc4=O)CO[C@@H]2[C@@H]3OP(O)(=S)OC[C@@]23CO[C@@H]([C@H](n4ccc(N)nc4=O)O2)[C@@H]3OP(O)(=S)OC[C@@]23CO[C@@H]([C@H](n4cc(C)c(=O)[nH]c4=O)O2)[C@@H]3OP(O)(=S)OC[C@@]23CO[C@@H]([C@H]([n+]4c[nH]c5nc(N)[nH]c(=O)c54)O2)[C@@H]3OP(O)(=S)OC[C@@]23CO[C@@H]([C@H]([n+]4c[nH]c5nc(N)[nH]c(=O)c54)O2)[C@@H]3OP(O)(=S)OC[C@@]23CO[C@@H]([C@H](n4cnc5ncnc(N)c54)O2)[C@@H]3OP(O)(=S)OC[C@@]23CO[C@@H]([C@H](n4cc(C)c(=O)[nH]c4=O)O2)[C@@H]3OP(O)(=S)OC[C@@]23CO[C@@H]([C@H](n4ccc(=O)[nH]c4=O)O2)[C@@H]3OP(O)(=S)OC[C@@]23CO[C@@H]([C@H](n4ccc(=O)[nH]c4=O)O2)[C@@H]3O)c(=O)[nH]c1=O (stereo not given in full)
- inhibition (Mus musculus [10]): Active

Compound: Cc1cn([C@H]2C[C@H](OP(=O)(O)OC[C@H]3O[C@@H](n4cc(C)c(=O)[nH]c4=O)C[C@@H]3OP(=O)(O)OC[C@H]3O[C@@H](n4cc(C)c(=O)[nH]c4=O)C[C@@H]3OP(=O)(O)OC[C@H]3O[C@@H](n4cc(C)c(=O)[nH]c4=O)C[C@@H]3OP(=O)(O)OC[C@H]3O[C@@H](n4cc(C)c(=O)[nH]c4=O)C[C@@H]3OP(=O)(O)OC[C@H]3O[C@@H](n4cc(C)c(=O)[nH]c4=O)C[C@@H]3OP(=O)(O)OC[C@H]3O[C@@H](n4cc(C)c(=O)[nH]c4=O)C[C@@H]3OP(=O)(O)OC[C@H]3O[C@@H](n4cc(C)c(=O)[nH]c4=O)C[C@@H]3OP(=O)(O)OC[C@H]3O[C@@H](n4cc(C)c(=O)[nH]c4=O)C[C@@H]3OP(=O)(O)OC[C@H]3O[C@@H](n4cc(C)c(=O)[nH]c4=O)C[C@@H]3OP(=O)(O)OC[C@@]34CO[C@@H]([C@H](n5ccc(=O)[nH]c5=O)O3)[C@@H]4OP(=O)(O)O[C@H](C)[C@@]34CO[C@@H]([C@H](n5ccc(=O)[nH]c5=O)O3)[C@@H]4O)[C@@H](CO)O2)c(=O)[nH]c1=O
- half-life [1]: 3.5 h

Compound: Cc1cn([C@@H]2O[C@@]3(CO)CO[C@@H]2[C@@H]3OP(O)(=S)OC[C@@]23CO[C@@H]([C@H](n4cc(C)c(=O)[nH]c4=O)O2)[C@@H]3OP(O)(=S)OC[C@@]23CO[C@@H]([C@H](n4cnc5c(=O)[nH]c(N)nc54)O2)[C@@H]3OP(O)(=S)OC[C@@]23CO[C@@H]([C@H](n4ccc(N)nc4=O)O2)[C@@H]3OP(O)(=S)OC[C@@]23CO[C@@H]([C@H](n4cc(C)c(=O)[nH]c4=O)O2)[C@@H]3OP(O)(=S)OC[C@@]23CO[C@@H]([C@H](n4cnc5ncnc(N)c54)O2)[C@@H]3OP(O)(=S)OC[C@@]23CO[C@@H]([C@H]([n+]4c[nH]c5nc(N)[nH]c(=O)c54)O2)[C@@H]3OP(O)(=S)OC[C@@]23CO[C@@H]([C@H](n4ccc(N)nc4=O)O2)[C@@H]3OP(O)(=S)OC[C@@]23CO[C@@H]([C@H](n4ccc(N)nc4=O)O2)[C@@H]3OP(O)(=S)OC[C@@]23CO[C@@H]([C@H](n4cc(C)c(=O)[nH]c4=O)O2)[C@@H]3OP(O)(=S)OC[C@@]23CO[C@@H]([C@H](n4ccc(N)nc4=O)O2)[C@@H]3OP(O)(=S)OC[C@@]23CO[C@@H]([C@H](n4cc(C)c(=O)[nH]c4=O)O2)[C@@H]3OP(O)(=S)OC[C@@]23CO[C@@H]([C@H]([n+]4c[nH]c5nc(N)[nH]c(=O)c54)O2)[C@@H]3OP(O)(=S)OC[C@@]23CO[C@@H]([C@H]([n+]4c[nH]c5nc(N)[nH]c(=O)c54)O2)[C@@H]3OP(O)(=S)OC[C@@]23CO[C@@H]([C@H](n4cnc5ncnc(N)c54)O2)[C@@H]3OP(O)(=S)OC[C@@]23CO[C@@H]([C@H](n4cc(C)c(=O)[nH]c4=O)O2)[C@@H]3OP(O)(=S)OC[C@@]23CO[C@@H]([C@H](n4cc(C)c(=O)[nH]c4=O)O2)[C@@H]3OP(O)(=S)OC[C@@]23CO[C@@H]([C@H](n4cc(C)c(=O)[nH]c4=O)O2)[C@@H]3O)c(=O)nc1N (stereo not given in full)
- inhibition in vivo at 12 mg/kg (Mus musculus [10]; route intraperitoneal): 90%
- Activity (Mus musculus [11]): Toxic
